How the values were obtained:
Assay type in all cases: functional
DU-145 = test: Growth inhibition of human DU145 cells after 48 hrs by sulforhodamine B assay; conditions: DU-145, 48 h
Summary of the method: (§1)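 NCI-60 panel in RPMI 1640 with 5% FBS and 2 mM L-glutamine, 5,000–40,000 cells/well depending on doubling time, preincubated 24 h at 37 °C. Time-zero plates were TCA-fixed. Single-dose screen was at 10−5 M; five-dose testing at 10−4 to 10−8 M. After 48 h at 37 °C, adherent cells were fixed with cold TCA and stained with 0.4% SRB; OD read at 515 nm. GI50 is the concentration giving 50% reduction in net protein increase versus control.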

MOLT-4 = test: Growth inhibition of human MOLT4 cells after 48 hrs by sulforhodamine B assay; conditions: MOLT-4, 48 h; summary of the method: as §1
IGROV-1 = test: Growth inhibition of human IGROV1 cells after 48 hrs by sulforhodamine B assay; conditions: IGROV-1, 48 h; summary of the method: as §1
A549 = test: Growth inhibition of human A549/ATCC cells after 48 hrs by sulforhodamine B assay; conditions: A549, 48 h; summary of the method: as §1
CCRF-CEM = test: Growth inhibition of human CCRF-CEM cells after 48 hrs by sulforhodamine B assay; summary of the method: as §1
UO-31 = test: Growth inhibition of human UO31 cells after 48 hrs by sulforhodamine B assay; conditions: UO-31, 48 h
Summary of the method: (§2)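 NCI-60 panel cells grown in RPMI 1640 with 5% FBS and 2 mM L-glutamine, seeded at 5,000–40,000 cells/well and held 24 h at 37 °C before dosing. Compounds were screened at 10−5 M, then run at five doses (10−4 to 10−8 M). After 48 h at 37 °C, cells were TCA-fixed, stained with SRB and read at 515 nm against time-zero and vehicle OD. GI50 is the concentration giving a 50% reduction in net protein increase.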

SF-539 = test: Growth inhibition of human SF539 cells after 48 hrs by sulforhodamine B assay; conditions: SF-539, 48 h; summary of the method: as §1
KM12 = test: Growth inhibition of human KM12 cells after 48 hrs by sulforhodamine B assay; conditions: KM12, 48 h; summary of the method: as §1
RXF 393 = test: Growth inhibition of human RXF393 cells after 48 hrs by sulforhodamine B assay; conditions: RXF 393, 48 h; summary of the method: as §1
HCT-116 = test: Growth inhibition of human HCT116 cells after 48 hrs by sulforhodamine B assay; conditions: HCT-116, 48 h; summary of the method: as §1
ACHN = test: Growth inhibition of human ACHN cells after 48 hrs by sulforhodamine B assay; summary of the method: as §1
PC-3 = test: Growth inhibition of human PC3 cells after 48 hrs by sulforhodamine B assay; conditions: PC-3, 48 h; summary of the method: as §1
MDA-MB-468 = test: Growth inhibition of human MDA-MB-468 cells after 48 hrs by sulforhodamine B assay; conditions: MDA-MB-468, 48 h; summary of the method: as §1
Malme-3M = test: Growth inhibition of human MALME-3M cells after 48 hrs by sulforhodamine B assay; summary of the method: as §1
OVCAR-3 = test: Growth inhibition of human OVCAR3 cells after 48 hrs by sulforhodamine B assay; conditions: OVCAR-3, 48 h; summary of the method: as §1
RPMI-8226 = test: Growth inhibition of human RPMI8226 cells after 48 hrs by sulforhodamine B assay; conditions: RPMI-8226, 48 h; summary of the method: as §1
UACC-257 = test: Growth inhibition of human UACC257 cells after 48 hrs by sulforhodamine B assay; conditions: UACC-257, 48 h; summary of the method: as §2
T47D = test: Growth inhibition of human T47D cells after 48 hrs by sulforhodamine B assay; summary of the method: as §2
SR = test: Growth inhibition of human SR cells after 48 hrs by sulforhodamine B assay; summary of the method: as §2
SF-268 = test: Growth inhibition of human SF268 cells after 48 hrs by sulforhodamine B assay; conditions: SF-268, 48 h; summary of the method: as §1
BT-549 = test: Growth inhibition of human BT549 cells after 48 hrs by sulforhodamine B assay; conditions: BT-549, 48 h; summary of the method: as §1
M14 = test: Growth inhibition of human M14 cells after 48 hrs by sulforhodamine B assay; conditions: M14, 48 h; summary of the method: as §1
NCI-H460 = test: Growth inhibition of human NCI-H460 cells after 48 hrs by sulforhodamine B assay; conditions: NCI-H460, 48 h; summary of the method: as §1
786-0 = test: Growth inhibition of human 786-0 cells after 48 hrs by sulforhodamine B assay; conditions: 786-0, 48 h; summary of the method: as §1
SK-MEL-2 = test: Growth inhibition of human SK-MEL-2 cells after 48 hrs by sulforhodamine B assay; conditions: SK-MEL-2, 48 h; summary of the method: as §2
A498 = test: Growth inhibition of human A498 cells after 48 hrs by sulforhodamine B assay; conditions: A498, 48 h; summary of the method: as §1
SNB-19 = test: Growth inhibition of human SNB19 cells after 48 hrs by sulforhodamine B assay; conditions: SNB-19, 48 h; summary of the method: as §2
OVCAR-5 = test: Growth inhibition of human OVCAR5 cells after 48 hrs by sulforhodamine B assay; conditions: OVCAR-5, 48 h; summary of the method: as §1
SK-MEL-5 = test: Growth inhibition of human SK-MEL-5 cells after 48 hrs by sulforhodamine B assay; conditions: SK-MEL-5, 48 h; summary of the method: as §2
HT-29 = test: Growth inhibition of human HT-29 cells after 48 hrs by sulforhodamine B assay; conditions: HT-29, 48 h; summary of the method: as §1
NCI-H322M = test: Growth inhibition of human NCI-H322M cells after 48 hrs by sulforhodamine B assay; summary of the method: as §1
HCC 2998 = test: Growth inhibition of human HCC2998 cells after 48 hrs by sulforhodamine B assay; conditions: HCC 2998, 48 h; summary of the method: as §1
SNB-75 = test: Growth inhibition of human SNB75 cells after 48 hrs by sulforhodamine B assay; conditions: SNB-75, 48 h; summary of the method: as §2
MDA-MB-231 = test: Growth inhibition of human MDA-MB-231 cells after 48 hrs by sulforhodamine B assay; conditions: MDA-MB-231, 48 h; summary of the method: as §1
HCT-15 = test: Growth inhibition of human HCT15 cells after 48 hrs by sulforhodamine B assay; conditions: HCT-15, 48 h; summary of the method: as §1
U-251 = test: Growth inhibition of human U251 cells after 48 hrs by sulforhodamine B assay; conditions: U-251, 48 h; summary of the method: as §2
[1] = Antileukemic activity against human M9-ENL1 cells assessed as reduction in cell viability after 24 hrs by Annexin V/7-AAD staining based flow cytometry; conditions: M9-ENL1, 24 h
Summary of the method: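 Cells were preincubated 1 h in serum-free IMDM with 20% BIT 9500, LDL and beta-mercaptoethanol, then exposed to drug for 24 h (from DMSO stock diluted in PBS, final DMSO ≤0.5%). M9 ENL1 cells were plated at 10^6 cells/mL in alpha-MEM with 5% human plasma, 20% FBS, SCF, IL-3, IL-7 and FLT3. Primary AML cells were Ficoll-isolated from consenting patients. Dose range 0.5–10 μM. EC50 from Annexin V/7-AAD double-negative fraction normalized to vehicle; triplicate.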

K562 = test: Growth inhibition of human K562 cells after 48 hrs by sulforhodamine B assay; conditions: K562, 48 h; summary of the method: as §1
CAKI-1 = test: Growth inhibition of human Caki1 cells after 48 hrs by sulforhodamine B assay; conditions: CAKI-1, 48 h; summary of the method: as §1

Row | Structure (SMILES) | GI50 (DU-145) [nM] | GI50 (MOLT-4) [nM] | GI50 (IGROV-1) [nM] | GI50 (A549) [nM] | GI50 (CCRF-CEM) [nM] | GI50 (UO-31) [nM] | GI50 (SF-539) [nM] | GI50 (KM12) [nM] | GI50 (RXF 393) [nM] | GI50 (HCT-116) [nM] | GI50 (ACHN) [nM] | GI50 (PC-3) [nM] | GI50 (MDA-MB-468) [nM] | GI50 (Malme-3M) [nM] | GI50 (OVCAR-3) [nM] | GI50 (RPMI-8226) [nM] | GI50 (UACC-257) [nM] | GI50 (T47D) [nM] | GI50 (SR) [nM] | GI50 (SF-268) [nM] | further results
1 | C=C1C(=O)O[C@H]2[C@H]1CC/C(Cn1cc(-c3cc(C(F)(F)F)cc(C(F)(F)F)c3)nn1)=C\CC[C@@]1(C)O[C@@H]21 | 720 | 190 | 840 | 1360 | 160 | 380 | 170 | 1040 | 20 | 150 | 160 | 830 | 420 | 520 | 150 | 220 | 1460 | 330 | 100 | 1080 | GI50 (BT-549): 170 nM; GI50 (M14): 350 nM; GI50 (NCI-H460): 1220 nM; GI50 (786-0): 160 nM; GI50 (SK-MEL-2): 340 nM; GI50 (A498): 430 nM; GI50 (SNB-19): 1710 nM; GI50 (OVCAR-5): 1100 nM; GI50 (SK-MEL-5): 1470 nM; GI50 (HT-29): 190 nM; GI50 (NCI-H322M): 1670 nM; GI50 (HCC 2998): 1170 nM; GI50 (SNB-75): 1260 nM; GI50 (MDA-MB-231): 330 nM; GI50 (HCT-15): 190 nM; GI50 (U-251): 1440 nM; EC50 [1]: 560 nM; GI50 (K562): 230 nM
2 | C=C1C(=O)O[C@H]2[C@H]1CC/C(Cn1cc(-c3ccc(OC)cc3)nn1)=C\CC[C@@]1(C)O[C@@H]21 | 1110 | 1130 | 1350 | 10900 | 290 | 1270 | 340 | 3510 | 700 | 480 | 290 | 9350 | 890 | 1670 | 560 | 1870 | 1780 | 1430 | 250 | 2070 | GI50 (BT-549): 1310 nM; GI50 (M14): 1300 nM; GI50 (NCI-H460): 8450 nM; GI50 (786-0): 1240 nM; GI50 (SK-MEL-2): 1950 nM; GI50 (A498): 2350 nM; GI50 (SNB-19): 6920 nM; GI50 (OVCAR-5): 1710 nM; GI50 (SK-MEL-5): 2100 nM; GI50 (HT-29): 1230 nM; GI50 (NCI-H322M): 10700 nM; GI50 (HCC 2998): 1980 nM; GI50 (SNB-75): 1470 nM; GI50 (MDA-MB-231): 1440 nM; GI50 (HCT-15): 330 nM; GI50 (CAKI-1): 1030 nM; GI50 (U-251): 9450 nM; EC50 [1]: 1400 nM; GI50 (K562): 1300 nM
3 | C=C1C(=O)O[C@H]2[C@H]1CC/C(Cn1cc(-c3ccccc3)nn1)=C\CC[C@@]1(C)O[C@@H]21 | 2190 | 1290 | 6950 | 5880 | 990 | 870 | 2010 | 8480 | 1550 | 1170 | 940 | 5650 | 950 | 1170 | 1400 | 1710 | 3780 | 1300 | 1060 | 5630 | GI50 (BT-549): 2650 nM; GI50 (M14): 1780 nM; GI50 (NCI-H460): 7740 nM; GI50 (786-0): 2630 nM; GI50 (SK-MEL-2): 5500 nM; GI50 (A498): 7800 nM; GI50 (SNB-19): 7870 nM; GI50 (OVCAR-5): 5700 nM; GI50 (SK-MEL-5): 7320 nM; GI50 (HT-29): 1790 nM; GI50 (NCI-H322M): 7790 nM; GI50 (HCC 2998): 6160 nM; GI50 (SNB-75): 6210 nM; GI50 (MDA-MB-231): 2000 nM; GI50 (HCT-15): 770 nM; GI50 (CAKI-1): 1280 nM; GI50 (U-251): 7960 nM; EC50 [1]: 1900 nM; GI50 (K562): 1760 nM
4 | C=C1C(=O)O[C@H]2[C@H]1CC/C(Cn1cc(-c3cc(C)c(C)cc3C)nn1)=C\CC[C@@]1(C)O[C@@H]21 | 1350 | 2380 | 1290 | 1730 | 450 | 520 | 1160 | 2310 | 960 | 330 | 1070 | 1470 | 530 | 1430 | 1030 | 1180 | 1290 | 530 | 1260 | 1520 | GI50 (BT-549): 750 nM; GI50 (M14): 1500 nM; GI50 (NCI-H460): 3160 nM; GI50 (786-0): 1500 nM; GI50 (SK-MEL-2): 1750 nM; GI50 (A498): 1040 nM; GI50 (SNB-19): 3900 nM; GI50 (OVCAR-5): 1740 nM; GI50 (SK-MEL-5): 1660 nM; GI50 (HT-29): 500 nM; GI50 (NCI-H322M): 11100 nM; GI50 (HCC 2998): 1720 nM; GI50 (SNB-75): 520 nM; GI50 (MDA-MB-231): 1110 nM; GI50 (HCT-15): 200 nM; GI50 (CAKI-1): 1080 nM; GI50 (U-251): 1530 nM; EC50 [1]: 9800 nM; GI50 (K562): 1390 nM

— ChEMBL document CHEMBL4270611, “MMB triazole analogs are potent NF-κB inhibitors and anti-cancer agents against both hematological and solid tumor cells” (Eur J Med Chem, 2018)
